Rows were chosen to be rich in hits. Some 4.6% of all compounds tested hit in one or more screens of this group.
MDM2 E3 inh – blocks human Mdm2 ubiquitin ligase activity | signal enhancement, % at 5 µM | cell-based MDM2 ubiquitination luciferase reporter, 2 h; 0 = plate control, 100 = twice control, blank-subtracted | 210,000 compounds, 0.11% hits | Q00987 | AID 1230;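 active means signal enhancement of 30% or more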;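 further: luminescence tracks abundance of the self-degrading MDM2-luciferase fusion protein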
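Assay system: mammalian cells stably expressing self-ubiquitinating, self-degrading MDM2 E3–luciferase fusion. Quantity: 2000 cells in each well. Medium: DMEM culture medium. Compound dosing: single-point 5 µM. Timing: cell settling 4 h, compound treatment 2 h, both 37 °C. Technique: luciferase luminescence. Read-out basis: percent signal gain over controls, blank-subtracted. Benchmarks: plate controls and plate blanks.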
STAT1 act – increases IFN-gamma driven STAT1 reporter signal | NIH 3T3 STAT1-luciferase reporter, luminescence; 100% = IFN-gamma alone, no compound | activation (% of control), % at 5.5 µM | 200,000 compounds, 2.6% hits;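 active means activation above the screen-wide mean activation plus 3 SD, cut at about 130% in these data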
NF-kB neuron act – NF-kB expression increase, human neuronal cells. NF-kB reporter expression; hits give high values. fold change at 12.5 µM. 190,000 compounds, 1.6% hits; in the data active means fold change above about 3.3
Wee1 stabilizer – blocks degradation of human Wee1 kinase; P30291; HeLa Luc-Wee1K328M stability, luciferase luminescence; 100% = proteasome inhibitor MG132 effect; reporter increase, % at 5 µM; 220,000 compounds, 1.2% hits;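 active means activation above the mean of all tested compounds plus 3 SD, set per screening run, cut at about 8.8% in these data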;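 further: cells exposed to compound for 20 h before luminescence read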
Target sequence (P30291 whole entry K328M): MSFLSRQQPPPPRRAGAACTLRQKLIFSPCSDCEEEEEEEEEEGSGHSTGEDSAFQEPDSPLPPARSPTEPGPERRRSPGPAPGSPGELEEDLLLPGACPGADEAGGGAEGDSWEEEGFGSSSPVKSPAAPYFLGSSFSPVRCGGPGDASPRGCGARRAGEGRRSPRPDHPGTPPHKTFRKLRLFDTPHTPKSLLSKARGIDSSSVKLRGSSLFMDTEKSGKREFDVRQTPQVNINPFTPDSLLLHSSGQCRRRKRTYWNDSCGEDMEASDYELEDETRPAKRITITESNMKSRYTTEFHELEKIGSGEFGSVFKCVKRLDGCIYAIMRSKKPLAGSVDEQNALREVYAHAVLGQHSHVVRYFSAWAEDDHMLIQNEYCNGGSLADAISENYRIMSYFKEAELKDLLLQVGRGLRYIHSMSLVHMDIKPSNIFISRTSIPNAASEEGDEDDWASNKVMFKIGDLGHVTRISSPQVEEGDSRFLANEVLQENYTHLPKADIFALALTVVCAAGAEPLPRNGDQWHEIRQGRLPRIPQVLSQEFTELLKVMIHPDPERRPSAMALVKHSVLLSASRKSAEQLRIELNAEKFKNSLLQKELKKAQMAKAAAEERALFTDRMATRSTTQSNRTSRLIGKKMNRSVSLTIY
APP 5'UTR act – activates APP 5'UTR luciferase reporter; SH-SY5Y APP 5'UTR luciferase reporter, luminescence; zero percent = DMSO vehicle wells; activation, % at 2 µM; 190,000 compounds, 1% hits;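 active means activation above a set limit, based on mean plus 3 SD of controls, cut at about 140% in these data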
p97 ATPase inh – inhibitors of human p97 ATPase; P55072; recombinant p97 ATPase, Kinase-Glo ATP luminescence, 3 h; inhibition, % at 8 µM; 220,000 compounds, 0.42% hits; in the data active means inhibition above about 15%
Numbers stand for hits; n = inactive; x = not tested or not shown; ! = not active in a repeat.

SMILES	MDM2 E3 inh	STAT1 act	NF-kB neuron act	Wee1 stabilizer	APP 5'UTR act	p97 ATPase inh
Cc1ccc(NC(=O)N/C=C/c2ccco2)c(C)c1	n	n	5.18	n	n	n
Cc1ccccc1N1CCN(C2=NC(=O)/C(=C/c3cn[nH]c3-c3ccccc3)S2)CC1	n	n	n	n	n	n
Cc1nn(Cc2ccccc2)c(Cl)c1C(=O)NCCc1ccccc1	n	149	4.3	n	n	n
Cc1cc(SC(C)C(=O)Nc2ncc(Cl)cc2Cl)nc2ccccc12 (stereo not drawn)	n	n	3.4	n	n	n
Cc1cccc(/C(N)=N/OC(=O)Cc2cccs2)c1	n	131.9	n	n	n	n
COc1cc(/C=N/Nc2nc(N3CCCC3)nc(N3CCCC3)n2)ccc1O	n	n	n	n	n	n
COC(=O)c1ccccc1NC(=O)CSc1ncn[nH]1	n	x	x	n	x	n
CCOc1ccc(/C(O)=C2/C(=O)C(=O)N(CCCn3ccnc3)C2c2cccs2)cc1Cl (stereo not drawn)	n	n	n	10.2	n	n
c1ccc(SCc2nc(-c3ccncc3)no2)cc1	n	128.7	n	n	n	n
CC(C)n1nnnc1-c1ccc(Cl)cc1	n	n	n	n	n	n
CC(NC(=O)COC(=O)c1ccc([N+](=O)[O-])s1)c1ccccc1 (stereo not drawn)	n	n	n	8.9	n	n
C=CCn1c(COc2ccccc2F)nnc1SCCN1C(=O)c2ccccc2C1=O	n	n	n	n	n	n
C[C@@H]1C[C@@H]2OC(=O)[C@]3(C)[C@H]2[C@@H](OC3(C)O)[C@]2(C)C(=O)C=C[C@H]12 (stereo partly drawn)	n	x	x	x	x	x
Cn1c(O)c(N=Nc2ccc(F)cc2)c2ccccc21	n	n	n	n	n	n
CC(C)(C)c1ccc(C(=O)CC(=O)c2cc(Cl)ccc2O)cc1	n	n	n	n	n	n
Cc1ccc(-c2nnc3cccc(Cl)n23)cc1	n	n	n	n	n	n
Cc1ccc(/C=C2\SC(=S)N(/N=C/c3cc([N+](=O)[O-])ccc3O)C2=O)o1	n	n	n	n	n	21
Cc1ccc(Cc2nc(-c3cccnc3)no2)cc1	n	n	n	n	n	n
O=C(NC(NCc1cccnc1)C(Cl)(Cl)Cl)c1cccc2ccccc12 (stereo not drawn)	n	n	n	n	n	n
CCc1nnc(NC(=O)CCC(=O)Nc2ccccc2)s1	n	n	n	n	n	n
O=c1c2c(-c3ccccc3)csc2nc2n1CCC2	n	n	n	n	n	n
COc1ccc(NS(=O)(=O)c2cc(OCC(N)=O)c(C)cc2Cl)cc1	n	n	n	n	n	n
c1ccc(CSc2ccc(-c3cccnc3)nn2)cc1	n	134	n	n	n	n
COC(=O)CCSCC(=O)N1N=C(c2ccc(OC)cc2)CC1c1cccc(OC)c1OC (stereo not drawn)	n	n	n	n	n	n
Nc1cccc(CN2CCCC2)c1	n	n	n	n	n	n
SMILES	MDM2 E3 inh	STAT1 act	NF-kB neuron act	Wee1 stabilizer	APP 5'UTR act	p97 ATPase inh
CC(C)(C)c1csc(NC(=O)c2ccc(Cl)s2)n1	n	137.4	3.58	n	n	n
O=C1COc2cccnc2N1	n	n	n	9.4!	n	n
O=C(/C=C/c1ccc(F)cc1)NC(Cc1c[nH]c2ccccc12)C(=O)O (stereo not drawn)	n	n	n	n	n	n
O=c1c2ccccc2nnn1CSc1ccc2c(c1)OCCO2	n	146.4	4.2	n	n	n
O=C(N=Nc1c(O)[nH]c2ccccc12)c1cc(NS(=O)(=O)c2cccs2)cc(NS(=O)(=O)c2cccs2)c1	n	n	n	n	n	n
O=C(NCCc1ccccc1)C1(c2ccccc2)CC1(Cl)Cl (stereo not drawn)	n	n	3.4	n	n	n
Cc1ccc(OCc2ccc(C(=O)NCc3cccnc3)cc2)cc1C	n	n	n	n	n	n
Cc1c(/C=C/C(=O)c2ccccc2)cnn1C	n	n	n	n	n	n
CN(CCC#N)c1ccc(/C=C(\C#N)c2ccccn2)cc1	n	140.7	n	n	179.9	n
Cc1ccc(S(=O)(=O)N2CCOCC2)cc1NC(=O)COC(=O)c1cccnc1Cl	n	n	n	n	n	n
Cc1nc2c(C(=O)N3CCCCC3)cnn2c(C)c1Cc1ccccc1F	n	137.6	n	n	n	n
COc1cc2c(cc1OC)CN(c1nc(-c3cccnc3)nc3ccccc13)CC2	n	n	n	10	n	n
Cc1ccc(CSc2ncn(-c3ccccc3)n2)cc1	n	n	n	n	n	n
C/C(=C\C(=O)Nc1nccs1)c1ccccc1	n	144.2	n	n	n	n
COc1cccc(/C(N)=N/OC(=O)Cc2ccccc2[N+](=O)[O-])c1	n	130	n	n	n	n
O=C(Sc1cccc2cccnc12)c1ccc(F)cc1	n	173	n	n	n	n
Cn1cccc1/C=C1\SC(=S)N(Nc2ccccc2)C1=O	n	x	x	n	x	n
O=C(Nc1nc2ccsc2c(=O)s1)C1CCC1	n	x	x	n	x	n
CN(C)CCSc1nnc2[nH]c3ccccc3c2n1	n	n	n	n	n	n
Cn1cccc1C1Nc2ccccc2NC2=C1C(=O)CC(C)(C)C2 (stereo not drawn)	n	n	n	n	138.9	n
Cc1cc(NC(=O)c2cc(C(C)C)on2)nn1Cc1ccc(Cl)cc1	n	n	n	n	n	n
c1ccc(N2CCN(c3nnnn3-c3ccccc3)CC2)cc1	n	n	n	9.4	n	n
CCOc1ccc(OCCOCCNCCOC)cc1	n	n	n	n	n	n
CN1/C(=C/C2CC(=O)NC2=O)C(C)(C)c2ccccc21 (stereo not drawn)	n	n	n	13	x	n
Cc1csc(NC(=O)Nc2ccc(Cl)cc2)n1	n	n	n	8.9	n	n
SMILES	MDM2 E3 inh	STAT1 act	NF-kB neuron act	Wee1 stabilizer	APP 5'UTR act	p97 ATPase inh
CCCCSc1ncc(C(=O)OCC)c(N)n1	n	139.1	6.79	n	163.7	n
O=c1c2cc(Br)ccc2nc2n1CCCCC2	n	n	n	n	n	n
Cc1ccnc(NC(=S)NC(=O)/C=C/c2ccco2)c1	n	144	n	n	n	n
Oc1ccccc1-c1csc(-c2ccccc2)n1	n	131	n	n	n	n
COCC(C)NC(=O)Cc1ccc(Cl)cc1 (stereo not drawn)	n	n	n	n	n	n
Cc1ccc(F)cc1NC(=O)C12CC3CC(C1)CC(n1cnc([N+](=O)[O-])n1)(C3)C2	n	n	n	n	n	n
CCOC(=O)CSc1nnc(Cn2nnc3ccccc32)n1-c1ccc(F)cc1	n	x	x	n	x	n
CCOCCCNC(C(=O)Nc1ccc(OC)c(Cl)c1)c1ccccc1 (stereo not drawn)	n	n	n	n	169	n
CCc1ccccc1NC(=O)c1onc(C)c1Cl	n	n	n	n	n	n
